{
  "source": "ChEMBL document CHEMBL1156600",
  "about": "“Diacarperoxides, norterpene cyclic peroxides from the sponge Diacarnus megaspinorhabdosa” (J Nat Prod, 2008)",
  "key": {"L5178Y": {"test_system": "L5178Y", "experiment": "Cytotoxicity against mouse L5178Y cells by MTT assay", "type": "functional, cell-based", "in_short": "(§1)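 Antiproliferative MTT (microculture tetrazolium) read-out in cancer cell lines: HeLa human cervix carcinoma, L5178Y mouse lymphoma, PC12 rat […] cells.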"}, "[1]": {"experiment": "Toxicity in Artemia salina assessed as mortality at 10 ug/ml after 48 hrs", "type": "organism-based", "conditions": "in vivo, read-out: Activity"}, "PC-12": {"test_system": "PC-12", "experiment": "Cytotoxicity against rat PC12 cells by MTT assay", "type": "functional, cell-based", "in_short": "as §1"}, "HeLa": {"test_system": "HeLa", "experiment": "Cytotoxicity against human HeLa cells by MTT assay", "type": "functional, cell-based", "in_short": "as §1"}, "[2]": {"experiment": "Toxicity in Artemia salina assessed as mortality at 10 ug/ml after 24 hrs", "type": "organism-based", "conditions": "in vivo, read-out: Activity"}},
  "note": "Active and inactive are the calls of the source. The calls are words filed in the database; no cut-off is given here.",
  "data": [
    {"smiles": "COC(=O)[C@H](C)[C@H]1CC[C@@](C)(CCC2=C(C)C(=O)C[C@@H]3C(C)(C)CCC[C@@]23C)OO1", "note": "[DIACARPEROXIDE G]", "values": [
      {"measurement": "EC50", "setting": "L5178Y", "value": 2, "unit": "µg/mL"},
      {"measurement": "mortality at 48 h, 10 ug/ml", "setting": "[1]", "value": 60, "unit": "%"},
      {"measurement": "EC50", "setting": "PC-12", "value": "> 10", "unit": "µg/mL"},
      {"measurement": "EC50", "setting": "HeLa", "value": "> 10", "unit": "µg/mL"},
      {"measurement": "mortality at 24 h, 10 ug/ml", "setting": "[2]", "value": 50, "unit": "%"}
    ]},
    {"smiles": "CC1=C(CC[C@]2(C)CC[C@H]([C@@H](C)C(=O)O)OO2)[C@@]2(C)CCCC(C)(C)[C@@H]2CC1=O", "note": "[DIACARPEROXIDE F]", "values": [
      {"measurement": "EC50", "setting": "L5178Y", "value": 0.06, "unit": "µg/mL"},
      {"measurement": "EC50", "setting": "PC-12", "value": 0.8, "unit": "µg/mL"},
      {"measurement": "EC50", "setting": "HeLa", "value": 0.6, "unit": "µg/mL"}
    ]},
    {"smiles": "COC(=O)[C@H](C)[C@H]1CC[C@@](C)(CCC2=C(C)CCCC2(C)C)OO1", "note": "[NUAPAPUIN A METHYL ESTER]", "values": [
      {"measurement": "EC50", "setting": "L5178Y", "value": 0.76, "unit": "µg/mL"},
      {"measurement": "mortality at 48 h, 10 ug/ml", "setting": "[1]", "value": 100, "unit": "%"},
      {"measurement": "EC50", "setting": "PC-12", "value": 6.2, "unit": "µg/mL"},
      {"measurement": "EC50", "setting": "HeLa", "value": 5.5, "unit": "µg/mL"},
      {"measurement": "mortality at 24 h, 10 ug/ml", "setting": "[2]", "value": 100, "unit": "%"}
    ]},
    {"smiles": "COC(=O)[C@@H](C)[C@@H]1CC[C@](C)(CCC(=O)C(C)(C)CCCC(C)=O)OO1", "note": "[DIACARPEROXIDE B]", "values": [
      {"measurement": "EC50", "setting": "L5178Y", "value": 10, "unit": "µg/mL"},
      {"measurement": "mortality at 48 h, 10 ug/ml", "setting": "[1]", "value": 55, "unit": "%"},
      {"measurement": "Activity", "setting": "PC-12", "value": "inactive"},
      {"measurement": "Activity", "setting": "HeLa", "value": "inactive"},
      {"measurement": "mortality at 24 h, 10 ug/ml", "setting": "[2]", "value": 45, "unit": "%"}
    ]},
    {"smiles": "C=C1CCCC(C)(C)C1(O)CC/C(C)=C/CC[C@]1(C)CC[C@H]([C@@H](C)C(=O)OC)OO1", "note": "(some centres undefined) [EPIMUQUBILIN B]", "values": [
      {"measurement": "EC50", "setting": "L5178Y", "value": "< 0.1", "unit": "µg/mL"},
      {"measurement": "mortality at 48 h, 10 ug/ml", "setting": "[1]", "value": 60, "unit": "%"},
      {"measurement": "EC50", "setting": "PC-12", "value": 6, "unit": "µg/mL"},
      {"measurement": "EC50", "setting": "HeLa", "value": 1, "unit": "µg/mL"},
      {"measurement": "mortality at 24 h, 10 ug/ml", "setting": "[2]", "value": 45, "unit": "%"}
    ]},
    {"smiles": "COC(=O)[C@H](C)[C@@H]1CC[C@@](C)(CCC2=C(C)CCCC2(C)C)OO1", "values": [
      {"measurement": "Activity", "setting": "L5178Y", "value": "inactive"},
      {"measurement": "mortality at 48 h, 10 ug/ml", "setting": "[1]", "value": 65, "unit": "%"},
      {"measurement": "Activity", "setting": "PC-12", "value": "inactive"},
      {"measurement": "Activity", "setting": "HeLa", "value": "inactive"},
      {"measurement": "mortality at 24 h, 10 ug/ml", "setting": "[2]", "value": 25, "unit": "%"}
    ]},
    {"smiles": "COC(=O)[C@H](C)[C@@H]1CC[C@@](C)(CCC(=O)C(C)(C)CCCC(C)=O)OO1", "note": "[DIACARPEROXIDE C]", "values": [
      {"measurement": "EC50", "setting": "L5178Y", "value": "> 10", "unit": "µg/mL"},
      {"measurement": "mortality at 48 h, 10 ug/ml", "setting": "[1]", "value": 55, "unit": "%"},
      {"measurement": "Activity", "setting": "PC-12", "value": "inactive"},
      {"measurement": "Activity", "setting": "HeLa", "value": "inactive"},
      {"measurement": "mortality at 24 h, 10 ug/ml", "setting": "[2]", "value": 35, "unit": "%"}
    ]},
    {"smiles": "COC(=O)[C@H](C)[C@@H]1CC[C@@](C)(CCC2=C(C)C(=O)CCC2(C)C)OO1", "note": "[METHYL DIACARNOATE A]", "values": [
      {"measurement": "EC50", "setting": "L5178Y", "value": "< 3", "unit": "µg/mL"},
      {"measurement": "Activity", "setting": "PC-12", "value": "inactive"},
      {"measurement": "Activity", "setting": "HeLa", "value": "inactive"}
    ]},
    {"smiles": "COC(=O)[C@H](C)[C@H]1CC[C@@](C)(CCC2=C(C)C(=O)CCC2(C)C)OO1", "note": "[DIACARPEROXIDE A]", "values": [
      {"measurement": "EC50", "setting": "L5178Y", "value": "> 10", "unit": "µg/mL"},
      {"measurement": "mortality at 48 h, 10 ug/ml", "setting": "[1]", "value": 55, "unit": "%"},
      {"measurement": "Activity", "setting": "PC-12", "value": "inactive"},
      {"measurement": "Activity", "setting": "HeLa", "value": "inactive"},
      {"measurement": "mortality at 24 h, 10 ug/ml", "setting": "[2]", "value": 35, "unit": "%"}
    ]},
    {"smiles": "CC1=C(CC[C@]2(C)CC[C@H]([C@@H](C)C(=O)O)OO2)[C@]2(C)CCCC(C)(C)[C@H]2CC1", "note": "[DIACARPEROXIDE D]", "values": [
      {"measurement": "EC50", "setting": "L5178Y", "value": "< 0.1", "unit": "µg/mL"},
      {"measurement": "EC50", "setting": "PC-12", "value": 8.1, "unit": "µg/mL"},
      {"measurement": "EC50", "setting": "HeLa", "value": 0.17, "unit": "µg/mL"}
    ]},
    {"smiles": "CCCC(O)CCC(C)(O)CC/C=C(\\C)CCC1=C(C)CCCC1(C)C", "note": "(centres undefined) [DIACARDIOL A]", "values": [
      {"measurement": "EC50", "setting": "L5178Y", "value": 4.8, "unit": "µg/mL"},
      {"measurement": "mortality at 48 h, 10 ug/ml", "setting": "[1]", "value": 40, "unit": "%"},
      {"measurement": "EC50", "setting": "PC-12", "value": "> 10", "unit": "µg/mL"},
      {"measurement": "EC50", "setting": "HeLa", "value": "> 10", "unit": "µg/mL"},
      {"measurement": "mortality at 24 h, 10 ug/ml", "setting": "[2]", "value": 20, "unit": "%"}
    ]},
    {"smiles": "CC1=C(CC/C(C)=C/CC[C@@]2(C)CC[C@@H]([C@H](C)C(=O)O)OO2)C(C)(C)CCC1", "note": "[EPIMUQUBILIN A]", "values": [
      {"measurement": "EC50", "setting": "L5178Y", "value": 0.28, "unit": "µg/mL"},
      {"measurement": "mortality at 48 h, 10 ug/ml", "setting": "[1]", "value": 50, "unit": "%"},
      {"measurement": "EC50", "setting": "PC-12", "value": "> 10", "unit": "µg/mL"},
      {"measurement": "EC50", "setting": "HeLa", "value": 7.2, "unit": "µg/mL"},
      {"measurement": "mortality at 24 h, 10 ug/ml", "setting": "[2]", "value": 25, "unit": "%"}
    ]}
  ]
}
